Assay results: ChEMBL document CHEMBL3867438, “Cytotoxic Tirucallane and Apotirucallane Triterpenoids from the Stems of Picrasma quassioides” (J Nat Prod, 2016)
The source made the active and inactive calls. No cut-off for these calls is given here.

What was measured:
[1] = Cytotoxicity against human MKN28 cells assessed as inhibition of cell proliferation after 48 hrs by MTT assay; type: functional, cell-based; settings: MKN-28, 48 h
Method in brief: (§1)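 Cells grown in DMEM with 10% FBS, 100 U/mL penicillin, 100 μg/mL streptomycin, 37 °C, 5% CO2. Seeded 5 × 10^3 cells/well, 12 h, then exposed to compounds for 48 h. MTT (5 mg/mL stock) added for 4 h at 37 °C, formazan dissolved in DMSO, absorbance read at 570 nm. IC50 relative to untreated control. Triplicate, repeated twice; cis-platinum as positive control.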

[2] = Cytotoxicity against human A549 cells assessed as inhibition of cell proliferation after 48 hrs by MTT assay; type: functional, cell-based; settings: A549, 48 h; method in brief: as §1
[3] = Cytotoxicity against human MCF7 cells assessed as inhibition of cell proliferation after 48 hrs by MTT assay; type: functional, cell-based; settings: MCF7, 48 h; method in brief: as §1
MKN-28 [4] = test: Induction of apoptosis in human MKN28 cells assessed as viable cells at 2 uM after 48 hrs by annexin V-FITC/PI staining based flow cytometry (reference value: 100%); type: functional; settings: MKN-28, 48 h, read-out: Activity
Method in brief: (§2)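 MKN-28 cells (3 × 10^5/well) treated at 2, 6 and 8 μM for 48 h. Stained with annexin V-FITC and PI using a kit per the maker's protocol, then analysed by flow cytometry. Apoptotic populations quantified, early and late apoptosis counted separately. Data given as mean with SD; one-way ANOVA with Tukey's post hoc test.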

MKN-28 [5] = test: Induction of apoptosis in human MKN28 cells assessed as early apoptotic cells at 2 uM after 48 hrs by annexin V-FITC/PI staining based flow cytometry (reference value: 0.043%); type: functional; method in brief: as §2
MKN-28 [6] = test: Induction of apoptosis in human MKN28 cells assessed as late apoptotic cells at 2 uM after 48 hrs by annexin V-FITC/PI staining based flow cytometry (reference value: 0%); type: functional; method in brief: as §2
MKN-28 [7] = test: Induction of apoptosis in human MKN28 cells assessed as necrotic cells at 2 uM after 48 hrs by annexin V-FITC/PI staining based flow cytometry (reference value: 0%); type: functional; method in brief: as §2
MKN-28 [8] = test: Induction of apoptosis in human MKN28 cells assessed as viable cells at 6 uM after 48 hrs by annexin V-FITC/PI staining based flow cytometry (reference value: 100%); type: functional; settings: MKN-28, 48 h, read-out: Activity; method in brief: as §2
MKN-28 [9] = test: Induction of apoptosis in human MKN28 cells assessed as early apoptotic cells at 6 uM after 48 hrs by annexin V-FITC/PI staining based flow cytometry (reference value: 0.043%); type: functional; method in brief: as §2
MKN-28 [10] = test: Induction of apoptosis in human MKN28 cells assessed as late apoptotic cells at 6 uM after 48 hrs by annexin V-FITC/PI staining based flow cytometry (reference value: 0%); type: functional; method in brief: as §2
MKN-28 [11] = test: Induction of apoptosis in human MKN28 cells assessed as necrotic cells at 6 uM after 48 hrs by annexin V-FITC/PI staining based flow cytometry (reference value: 0%); type: functional; method in brief: as §2
MKN-28 [12] = test: Induction of apoptosis in human MKN28 cells assessed as viable cells at 8 uM after 48 hrs by annexin V-FITC/PI staining based flow cytometry (reference value: 100%); type: functional; settings: MKN-28, 48 h, read-out: Activity; method in brief: as §2
MKN-28 [13] = test: Induction of apoptosis in human MKN28 cells assessed as early apoptotic cells at 8 uM after 48 hrs by annexin V-FITC/PI staining based flow cytometry (reference value: 0.043%); type: functional; method in brief: as §2
MKN-28 [14] = test: Induction of apoptosis in human MKN28 cells assessed as late apoptotic cells at 8 uM after 48 hrs by annexin V-FITC/PI staining based flow cytometry (reference value: 0%); type: functional; method in brief: as §2
MKN-28 [15] = test: Induction of apoptosis in human MKN28 cells assessed as necrotic cells at 8 uM after 48 hrs by annexin V-FITC/PI staining based flow cytometry (reference value: 0%); type: functional; method in brief: as §2
MKN-28 [16] = test: Induction of apoptosis in human MKN28 cells assessed as increase in early apoptotic cells after 48 hrs by annexin V-FITC/PI staining based flow cytometry; type: functional, cell-based; method in brief: as §2
MKN-28 [17] = test: Induction of apoptosis in human MKN28 cells assessed as increase in late apoptotic cells after 48 hrs by annexin V-FITC/PI staining based flow cytometry; type: functional, cell-based; method in brief: as §2
MKN-28 [18] = test: Induction of mitochondrial apoptosis in human MKN28 cells assessed as caspase 3 activation at 2 to 8 uM after 48 hrs by Western blot analysis; type: functional, cell-based
Method in brief: (§3)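 MKN-28 cells (1 × 10^6/dish) cultured with compound at 2, 6 and 8 μM for 48 h. Cells lysed for 30 min on ice in RIPA buffer with DTT, PMSF and phosphatase inhibitor, then spun at 14000g, 4 °C, 15 min. Protein measured by BCA. Blots probed for Bcl-2, Bax, Bad, cleaved and pro-caspase-3 and -9, with β-actin as loading control.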

MKN-28 [19] = test: Induction of mitochondrial apoptosis in human MKN28 cells assessed as caspase 9 activation at 2 to 8 uM after 48 hrs by Western blot analysis; type: functional, cell-based; method in brief: as §3
MKN-28 [20] = test: Induction of mitochondrial apoptosis in human MKN28 cells assessed as increase in bax expression level at 2 to 8 uM after 48 hrs by Western blot analysis; type: functional, cell-based; method in brief: as §3
MKN-28 [21] = test: Induction of mitochondrial apoptosis in human MKN28 cells assessed as increase in bad expression level at 2 to 8 uM after 48 hrs by Western blot analysis; type: functional, cell-based; method in brief: as §3
MKN-28 [22] = test: Induction of mitochondrial apoptosis in human MKN28 cells assessed as decrease in bcl-2 expression level at 2 to 8 uM after 48 hrs by Western blot analysis; type: functional, cell-based; method in brief: as §3

Work on `CCO[C@@H]1O[C@@H](C=C(C)C)C[C@H]1[C@@H]1CC=C2[C@]3(C)[C@H](O)C[C@H]4C(C)(C)[C@H](O)CC[C@]4(C)[C@H]3CC[C@]21C` yielded an IC50 [1] of 2.5 µM, an IC50 [2] of 5.6 µM and an IC50 [3] of 9.1 µM. For the same compound, the viability at 2 µM (MKN-28 [4]) was 93.2%, the Activity (MKN-28 [5]) was 3.21% and the Activity (MKN-28 [6]) was 2.69%. For the same compound, the Activity (MKN-28 [7]) was 0.869%, the viability at 6 µM (MKN-28 [8]) was 78.9% and the Activity (MKN-28 [9]) was 5.76%. The Activity (MKN-28 [10]) was 12.6%, the Activity (MKN-28 [11]) was 2.51% and the viability at 8 µM (MKN-28 [12]) was 66%. It also gave an Activity (MKN-28 [13]) of 12.4%, an Activity (MKN-28 [14]) of 21% and an Activity (MKN-28 [15]) of 0.685%. The Activity (MKN-28 [16]) was “Dose-dependent effect”, the Activity (MKN-28 [17]) was “Dose-dependent effect” and the Activity (MKN-28 [18]) was “Active”. For the same compound, the Activity (MKN-28 [19]) was “Active”, the Activity (MKN-28 [20]) was “Active” and the Activity (MKN-28 [21]) was “Active”. The Activity (MKN-28 [22]) was “Active”.
